For assay [1], the system named is Isocitrate dehydrogenase [NADP] cytoplasmic (Homo sapiens), O75874 [R132H]. In words: Inhibition of IDH1 […] assessed as down regulation of H3K9me3 expression at 3.25 to 6.5 uM measured after 48 hrs by Western blot analysis. Format: cell-based. The conditions noted are these: dose 3.25-6.5 µM. In a few lines:
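HT1080 cells in 6-well plates treated 48 h. Lysed in RIPA, protein measured by BCA. Run on 12% SDS-PAGE, blotted to PVDF, blocked in 5% milk 1 h. Probed with H3K9me3 primary antibody, β-actin also available, then HRP secondary.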

In assay [2] the test system is HT-1080. Briefly: Induction of apoptosis in human HT-1080 cells assessed as early apoptotic cells at 6.5 uM measured after 48 hrs by Annexin V-FITC/propidium iodide staining based flow cytometry (reference value: 0%). Type of assay: functional.
Assay [3] relates to Isocitrate dehydrogenase [NADP] cytoplasmic (Homo sapiens), O75874 [R132H]. In words: Inhibition of IDH1 […] assessed as reduction in HIF-1alpha accumulation at 3.25 to 6.5 uM measured after 48 hrs by DAPI staining based immunofluorescence microscopic analysis. The conditions noted are these: dose 3.25-6.5 µM. Type of assay: cell-based. In outline:
(§1)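 HT1080 cells on slides exposed 48 h to 3.25 or 6.5 μM compound. Fixed in 4% paraformaldehyde 15 min, permeabilised with 0.1% Triton X-100 for 5 min at 4 °C, blocked 2 h in 5% BSA. Primary antibody (H3K9me3, HIF-1α or p53, 1:100) overnight at 4 °C. Fluorescent secondary (1:500) 1 h in the dark, DAPI counterstain, imaged.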

Assay [4] deals with HT-1080. In words: Antiproliferative activity against human HT-1080 cells assessed as reduction in cell proliferation measured after 48 hrs by CCK8 assay. The note with it: HT-1080, 48 h. Format: functional, cell-based. In a few lines:
(§2)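 HT1080 cells (IDH1 R132C) in high-glucose DMEM with 10% FBS, 37 °C, 5% CO2. Adherent cells exposed to compound in fresh medium for 48 h, DMSO kept below 0.5%. Viability by CCK8, absorbance at 450 nm. Three repeats.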

Assay [5] deals with Isocitrate dehydrogenase [NADP] cytoplasmic (Homo sapiens), O75874 [R132H]. Briefly: Inhibition of IDH1 […] assessed as increase in p53 expression at 3.25 to 6.5 uM measured after 48 hrs by DAPI staining based immunofluorescence microscopic analysis. Format: cell-based. The note with it: dose 3.25-6.5 µM. In outline:
as §1

The test system of assay [6] is HT-1080. Briefly: Induction of apoptosis in human HT-1080 cells assessed as nuclear fragmentation at 3.25 to 6.5 uM measured after 48 hrs by Hoechst 33258 and DAPI staining based fluorescence microscopic analysis. Type of assay: functional, cell-based. The conditions noted are these: dose 3.25-6.5 µM. In a few lines: (§3)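 HT1080 cells exposed 48 h to 3.25 or 6.5 μM compound. Blocked 2 h, then stained 30 min with Hoechst 33258. Nuclear morphology viewed by fluorescence microscopy (×200).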

Assay [7] addresses T1, Isocitrate dehydrogenase [NADP] cytoplasmic (Homo sapiens, UniProt O75874, R132H). In words: Binding affinity to C-terminal His6-tagged IDH1 R132H mutant (unknown origin) expressed in Escherichia coli BL21 (DE) measured after 20 mins by Red-NHS fluorescence dye-based microscale thermophoresis analysis. In outline: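 IDH1 R132H fluorescently labelled (RED kit) and used at 20 nM in 20 mM HEPES pH 7.5 with 0.05% Tween-20. Mixed 1:1 with a ligand dilution series, 20 min at room temperature. Loaded in standard capillaries, 10 min at 25 °C. Thermophoresis read at 20% laser and 100% LED power, Kd fitted from the curve.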

For assay [8], the system named is HT-1080. Briefly: Induction of apoptosis in human HT-1080 cells assessed as appearance of densely stained nucleus at 3.25 to 6.5 uM measured after 48 hrs by Hoechst 33258 and DAPI staining based fluorescence microscopic analysis. Type of assay: functional, cell-based. The note with it: dose 3.25-6.5 µM. In a few lines: as §3
For assay [9], the system named is Isocitrate dehydrogenase [NADP] cytoplasmic (Homo sapiens), O75874 [R132H]. Briefly: Inhibition of IDH1 […] assessed as reduction in R-2-HG concentration measured after 48 hrs by LC-MS/MS analysis. Type of assay: cell-based. The note with it: dose 0.94-30 µM. In outline:
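HT1080 cells treated 48 h with 0.94–30 μM compound or DMSO. Medium diluted in methanol and centrifuged. R-2-HG in the supernatant quantified by LC-MS/MS (ESI, MRM) on a C18 column, gradient of methanol against 10 mM ammonium acetate pH 7.4. Peak area normalised to internal standard, IC50 from the dose–response curve.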

Assay [10] deals with T1, Isocitrate dehydrogenase [NADP] cytoplasmic. In words: Inhibition of C-terminal His6-tagged IDH1 R132H mutant (unknown origin) expressed in Escherichia coli BL21 (DE) using alpha-ketoglutarate as substrate preincubated for 10 mins followed by substrate addition and measured at 1 min interval for 20 mins in presence of NADPH. In outline: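 His-tagged IDH1 R132H at 2 μM in 50 mM HEPES pH 7.5 with 4 mM MgCl2 and 100 μM NADPH. Compound preincubated with enzyme 10 min, then reaction started with 2 mM α-KG. NADPH consumption read at 340 nm every 1 min for 20 min. IC50 from mean of three independent assays.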

For assay [11], the system named is HT-1080. Briefly: Antiproliferative activity against human HT-1080 cells assessed as reduction in number of EdU-positive cells measured after 24 hrs by EdU and DAPI staining based fluorescence microscopic analysis. Type of assay: functional, cell-based. The conditions noted are these: dose 3.25-6.5 µM. In a few lines: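 Log-phase HT1080 cells treated 24 h with 3.25 or 6.5 μM compound or DMSO. Then 50 μM EdU in serum-free DMEM for 2 h. Fixed in 4% paraformaldehyde, quenched with glycine, permeabilised with 0.5% Triton X-100. Apollo dye reaction for 30 min, DAPI nuclear counterstain, fluorescence microscopy. Three repeats.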

For assay [12], the system named is HT-1080. Briefly: Induction of apoptosis in human HT-1080 cells assessed as necrotic cells at 6.5 uM measured after 48 hrs by Annexin V-FITC/propidium iodide staining based flow cytometry (reference value: 30.2%). Type of assay: functional.
Assay [13] relates to HT-1080. In words: Induction of apoptosis in human HT-1080 cells assessed as viable cells at 6.5 uM measured after 48 hrs by Annexin V-FITC/propidium iodide staining based flow cytometry (reference value: 66.6%). Format: functional. The conditions noted are these: read-out: Activity.
For assay [14], the system named is HT-1080. In words: Antiproliferative activity against human HT-1080 cells transfected with shIDH1 R132C assessed as reduction in cell proliferation at 1.25 to 10 uM measured after 48 hrs by CCK8 assay. Type of assay: functional, cell-based. The conditions noted are these: dose 1.25-10 µM. In a few lines:
as §2

Assay [15] deals with Isocitrate dehydrogenase [NADP] cytoplasmic (Homo sapiens), O75874 [R132H]. Briefly: Inhibition of IDH1 […] assessed as down regulation of H3K9me3 expression at 6.5 uM measured after 48 hrs by DAPI staining based immunofluorescence microscopic analysis. Type of assay: cell-based. In a few lines: as §1
Assay [16] concerns HT-1080. Briefly: Induction of apoptosis in human HT-1080 cells assessed as late apoptotic cells at 6.5 uM measured after 48 hrs by Annexin V-FITC/propidium iodide staining based flow cytometry (reference value: 3.2%). Type of assay: functional.
In assay [17] the target is Isocitrate dehydrogenase [NADP] cytoplasmic (Homo sapiens, UniProt O75874). In words: Inhibition of wild-type IDH1 (unknown origin) in presence of sodium(D)-isocitrate and NADP+. In outline:
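Wild-type IDH1 purified at 43 nM in 50 mM HEPES pH 7.5 with 50 μM sodium D-isocitrate, 4 mM MgCl2 and 1 mM NADP+. NADPH production monitored at 340 nm. IC50 from mean of three independent assays.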

The source made the active and inactive calls. The rule behind the calls is not given here.

T1 sequence (O75874 2-414 R132H limits assumed): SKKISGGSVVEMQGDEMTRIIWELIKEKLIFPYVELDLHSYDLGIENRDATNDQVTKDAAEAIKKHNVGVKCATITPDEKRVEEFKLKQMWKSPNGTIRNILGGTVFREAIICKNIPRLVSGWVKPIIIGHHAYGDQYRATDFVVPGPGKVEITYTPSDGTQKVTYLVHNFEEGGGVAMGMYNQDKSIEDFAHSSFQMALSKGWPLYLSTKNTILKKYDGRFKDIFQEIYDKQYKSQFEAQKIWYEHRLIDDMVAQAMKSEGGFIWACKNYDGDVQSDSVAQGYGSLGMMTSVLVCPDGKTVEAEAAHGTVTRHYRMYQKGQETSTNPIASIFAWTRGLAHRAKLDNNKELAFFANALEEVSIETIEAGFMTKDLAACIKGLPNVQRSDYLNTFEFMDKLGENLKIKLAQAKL
Isocitrate dehydrogenase [NADP] cytoplasmic (Homo sapiens), O75874 [R132H], sequence (O75874 whole entry R132H): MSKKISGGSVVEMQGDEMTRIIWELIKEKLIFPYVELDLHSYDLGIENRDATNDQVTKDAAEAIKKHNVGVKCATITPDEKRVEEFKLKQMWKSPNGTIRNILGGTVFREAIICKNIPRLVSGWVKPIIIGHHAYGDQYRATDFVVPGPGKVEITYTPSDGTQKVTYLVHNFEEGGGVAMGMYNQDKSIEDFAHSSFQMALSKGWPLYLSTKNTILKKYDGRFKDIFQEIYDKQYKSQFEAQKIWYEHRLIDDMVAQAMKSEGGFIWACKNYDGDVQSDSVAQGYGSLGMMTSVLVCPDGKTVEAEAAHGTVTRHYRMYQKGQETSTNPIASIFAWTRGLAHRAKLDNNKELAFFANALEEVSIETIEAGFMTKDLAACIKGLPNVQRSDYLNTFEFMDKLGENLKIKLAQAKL
Isocitrate dehydrogenase [NADP] cytoplasmic (Homo sapiens, UniProt O75874), sequence (O75874 whole entry): as the sequence (O75874 whole entry R132H) above, with H132R counted along it

For the compound `C[C@@]12C[C@H]3OC(=O)[C@@H]1CO[C@]14O[C@@]5([C@H]2C1=O)[C@@]3(C)OC(=O)[C@@]5(O)CC[C@H]1[C@H]4C[C@H]2O[C@]23CC=CC(=O)[C@]13C`, the inhibition result in [1], in assay [3], in assay [5] and in assay [15] was “Active” each time. Also, the Activity with HT-1080 [2] is 55%; in the assay with HT-1080 [11], “Dose-dependent effect”; in the assay with HT-1080 [12] it was 1.1%; with HT-1080 [16], 23.9%. Moreover, the IC50 was 2.41 µM with HT-1080 [4], 0.63 µM in assay [10] and above 200 µM in assay [17]. Moreover, the outcome in the assay with HT-1080 [6], in the assay on HT-1080 [8] and with HT-1080 [14] was Active. In assay [7], this compound came in with a Kd of 15.3 µM. In [9], the inhibition entry is “Dose-dependent effect”. The viability at 6.5 µM with HT-1080 [13] stood at 19.9%.

As for `C[C@]12C(=O)C=CCC1=CC[C@@H]1[C@@H]2CC[C@]2(O)C(=O)O[C@@]3(C)[C@H]4C[C@]5(C)[C@@H](CO[C@@]16O[C@@]32[C@H]5C6=O)C(=O)O4` [PHYSALIN B], the Kd in assay [7] turned out to be 45.3 µM. Besides, the half-inhibitory concentration (IC50) in assay [10] is 1.26 µM; in assay [17], above 200 µM.

For the origin of these results see ChEMBL document CHEMBL4706709, “Withanolides from dietary tomatillo suppress HT1080 cancer cell growth by targeting mutant IDH1” (Bioorg Med Chem, 2021).
